# ChEMBL document CHEMBL1914423, “New imidazo[2,1-b]thiazole derivatives: synthesis, in vitro anticancer evaluation, and in silico studies” (Eur J Med Chem, 2011)
# Tests used:
# Assay type in all cases: functional
# HL-60(TB) = test: Anticancer activity against human HL-60(TB) cells after 48 hrs by SRB assay; conditions: HL-60, 48 h
# Method in brief: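 NCI-60 five-dose screen. Cells grown in RPMI 1640 with 5% FBS and 2 mM L-glutamine, seeded at 5000–40,000 cells/well, and held 24 h at 37 °C and 5% CO₂ before drug. DMSO stocks were diluted into five concentrations (10-fold or ½-log steps). Settled suspension cells were fixed with cold TCA, SRB-stained, and read at 515 nm. […] was taken where [(Ti−Tz)/(C−Tz)]×100 = 50.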
# K562 = test: Anticancer activity against human K562 cells after 48 hrs by SRB assay; conditions: K562, 48 h
# Method in brief: (§1)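 NCI five-dose screen. Cells in RPMI 1640 with 5% FBS and 2 mM L-glutamine, seeded at 5000–40,000 cells/well according to doubling time, then pre-incubated 24 h at 37 °C in 5% CO2. Drugs dissolved in DMSO, five concentrations by 10-fold or 1/2-log dilution. Cells fixed with TCA, SRB-stained, A515 read. IC50 solved from [(Ti−Tz)/(C−Tz)]×100 = 50.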
# RPMI-8226 = test: Anticancer activity against human RPMI8226 cells after 48 hrs by SRB assay; conditions: RPMI-8226, 48 h
# SR = test: Anticancer activity against human SR cells after 48 hrs by SRB assay
# Method in brief: (§2)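 NCI-60 five-dose mode: cells in RPMI 1640 with 5% FBS and 2 mM glutamine, plated at 5000–40,000 cells/well, and preincubated 24 h, with time-zero plates TCA-fixed. Drug given at five concentrations (10-fold or ½-log serial dilutions). Cold TCA fixation 60 min at 4 °C, SRB stain, Tris solubilization, A515. IC50 taken where [(Ti−Tz)/(C−Tz)]×100 = 50.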
# EKVX = test: Anticancer activity against human EKVX cells after 48 hrs by SRB assay; method in brief: as §1
# HOP-62 = test: Anticancer activity against human HOP62 cells after 48 hrs by SRB assay; conditions: HOP-62, 48 h; method in brief: as §1
# HOP-92 = test: Anticancer activity against human HOP92 cells after 48 hrs by SRB assay; conditions: HOP-92, 48 h; method in brief: as §1
# NCI-H23 = test: Anticancer activity against human NCI-H23 cells after 48 hrs by SRB assay; conditions: NCI-H23, 48 h
# NCI-H522 = test: Anticancer activity against human NCI-H522 cells after 48 hrs by SRB assay; conditions: NCI-H522, 48 h
# COLO 205 = test: Anticancer activity against human COLO205 cells after 48 hrs by SRB assay; conditions: COLO 205, 48 h; method in brief: as §1
# HCT-116 = test: Anticancer activity against human HCT116 cells after 48 hrs by SRB assay; conditions: HCT-116, 48 h; method in brief: as §1
# HT-29 = test: Anticancer activity against human HT-29 cells after 48 hrs by SRB assay; conditions: HT-29, 48 h; method in brief: as §1
# SF-268 = test: Anticancer activity against human SF268 cells after 48 hrs by SRB assay; conditions: SF-268, 48 h
# SF-539 = test: Anticancer activity against human SF539 cells after 48 hrs by SRB assay; conditions: SF-539, 48 h
# U-251 = test: Anticancer activity against human U251 cells after 48 hrs by SRB assay; conditions: U-251, 48 h; method in brief: as §2
# LOX IMVI = test: Anticancer activity against human LOXIMVI cells after 48 hrs by SRB assay; method in brief: as §1
# Malme-3M = test: Anticancer activity against human MALME-3M cells after 48 hrs by SRB assay; method in brief: as §1
# MDA-MB-435 = test: Anticancer activity against human MDA-MB-435 cells after 48 hrs by SRB assay; conditions: MDA-MB-435, 48 h; method in brief: as §1
# SK-MEL-2 = test: Anticancer activity against human SK-MEL-2 cells after 48 hrs by SRB assay; conditions: SK-MEL-2, 48 h
# SK-MEL-5 = test: Anticancer activity against human SK-MEL-5 cells after 48 hrs by SRB assay; conditions: SK-MEL-5, 48 h
# OVCAR-4 = test: Anticancer activity against human OVCAR4 cells after 48 hrs by SRB assay; conditions: OVCAR-4, 48 h
# OVCAR-5 = test: Anticancer activity against human OVCAR5 cells after 48 hrs by SRB assay; conditions: OVCAR-5, 48 h
# NCI/ADR-RES = test: Anticancer activity against human NCI/ADR-RES cells after 48 hrs by SRB assay
# CAKI-1 = test: Anticancer activity against human Caki1 cells after 48 hrs by SRB assay; conditions: CAKI-1, 48 h; method in brief: as §1
# RXF 393 = test: Anticancer activity against human RXF393 cells after 48 hrs by SRB assay; conditions: RXF 393, 48 h
# T47D = test: Anticancer activity against human T47D cells after 48 hrs by SRB assay; method in brief: as §2
# MDA-MB-468 = test: Anticancer activity against human MDA-MB-468 cells after 48 hrs by SRB assay; conditions: MDA-MB-468, 48 h
# [1] = read-out: LC50 (the source's name)
smiles,measurement,setting,value
O=C(NCCNc1nccc(-c2c(-c3cccc(O)c3)nc3sccn23)n1)Nc1cccc(C(F)(F)F)c1,GI50,HL-60(TB),2.85 µM
same,LC50,HL-60(TB),> 100 µM
same,TGI,HL-60(TB),6.03 µM
same,GI50,K562,3.42 µM
same,TGI,K562,57.1 µM
same,CC50,K562; [1],> 100 µM
same,GI50,RPMI-8226,2.52 µM
same,LC50,RPMI-8226,> 100 µM
same,TGI,RPMI-8226,5.46 µM
same,GI50,SR,6.08 µM
same,TGI,SR,40 µM
same,CC50,SR; [1],> 100 µM
same,GI50,EKVX,4.16 µM
same,LC50,EKVX,> 100 µM
same,TGI,EKVX,36.6 µM
same,GI50,HOP-62,8.33 µM
same,LC50 (concentration killing 50% of starting cells),HOP-62,61 µM
same,TGI,HOP-62,23.4 µM
same,GI50,HOP-92,2.19 µM
same,TGI,HOP-92,9.38 µM
same,CC50,HOP-92; [1],> 100 µM
same,GI50,NCI-H23,4.62 µM
same,LC50 (50% lethal concentration),NCI-H23,> 100 µM
same,TGI,NCI-H23,32.5 µM
same,GI50,NCI-H522,2.11 µM
same,TGI,NCI-H522,5 µM
same,CC50,NCI-H522; [1],20.9 µM
same,GI50,COLO 205,3.36 µM
same,TGI,COLO 205,12 µM
same,CC50,COLO 205; [1],59.5 µM
same,GI50,HCT-116,3.58 µM
same,TGI,HCT-116,11.5 µM
same,CC50,HCT-116; [1],74.3 µM
same,GI50,HT-29,3.45 µM
same,TGI,HT-29,10.8 µM
same,CC50,HT-29; [1],49.9 µM
same,GI50,SF-268,3.45 µM
same,TGI,SF-268,14.6 µM
same,CC50,SF-268; [1],> 100 µM
same,GI50,SF-539,13.1 µM
same,TGI,SF-539,36.9 µM
same,CC50,SF-539; [1],> 100 µM
same,GI50,U-251,4.95 µM
same,TGI,U-251,23.6 µM
same,CC50,U-251; [1],> 100 µM
same,GI50,LOX IMVI,4.05 µM
same,TGI,LOX IMVI,26.2 µM
same,CC50,LOX IMVI; [1],> 100 µM
same,GI50,Malme-3M,2.09 µM
same,TGI,Malme-3M,7.3 µM
same,CC50,Malme-3M; [1],50.7 µM
same,GI50,MDA-MB-435,2.04 µM
same,TGI,MDA-MB-435,4.94 µM
same,CC50,MDA-MB-435; [1],41 µM
same,GI50,SK-MEL-2,2.8 µM
same,TGI,SK-MEL-2,6.07 µM
same,CC50,SK-MEL-2; [1],36 µM
same,GI50,SK-MEL-5,2.62 µM
same,TGI,SK-MEL-5,8.43 µM
same,CC50,SK-MEL-5; [1],28.9 µM
same,GI50,OVCAR-4,3.97 µM
same,TGI,OVCAR-4,14.2 µM
same,CC50,OVCAR-4; [1],39.7 µM
same,GI50,OVCAR-5,16.3 µM
same,TGI,OVCAR-5,65.3 µM
same,CC50,OVCAR-5; [1],> 100 µM
same,GI50,NCI/ADR-RES,26.9 µM
same,TGI,NCI/ADR-RES,> 100 µM
same,CC50,NCI/ADR-RES; [1],> 100 µM
same,GI50,CAKI-1,14.2 µM
same,TGI,CAKI-1,50.5 µM
same,CC50,CAKI-1; [1],> 100 µM
same,GI50,RXF 393,2.41 µM
same,TGI,RXF 393,5.1 µM
same,CC50,RXF 393; [1],12.9 µM
same,GI50,T47D,6.52 µM
same,TGI,T47D,25.6 µM
same,CC50,T47D; [1],97.1 µM
same,GI50,MDA-MB-468,1.67 µM
same,TGI,MDA-MB-468,3.33 µM
same,CC50,MDA-MB-468; [1],6.67 µM
